According to publication PMC7452071 (Acta Pharmaceutica Sinica. B, 2019):

Key:
HDAC6 = HDAC6 (Homo sapiens, UniProt Q9UBN7); assay: HDACs activity assay, HDAC6; format: biochemical
Procedure, shortened: (§1)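 Enzyme reactions run 30 min at 37 °C in 25 mmol/L Tris pH 8.0, 137 mmol/L NaCl, 2.7 mmol/L KCl, 1 mmol/L MgCl2, 0.1 mg/mL BSA with the HDAC isoform and its substrate. Test compound diluted in 10% DMSO, final DMSO 1%. Fluorescent product read at excitation 350–360, emission 450–460. IC50 from normalized nonlinear dose-response fit. At least three independent runs; mean ± SD (n = 3).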

A549 (lung cancer) = assay: In vitro cell viability assay; format: cell-based; conditions: Homo sapiens, A549, 48 h, read-out: IC50 A549
HDAC8 = HDAC8 (Homo sapiens, UniProt Q9BY41); assay: HDACs activity assay, HDAC8; format: biochemical
Sequence of HDAC8 (Q9BY41 whole entry): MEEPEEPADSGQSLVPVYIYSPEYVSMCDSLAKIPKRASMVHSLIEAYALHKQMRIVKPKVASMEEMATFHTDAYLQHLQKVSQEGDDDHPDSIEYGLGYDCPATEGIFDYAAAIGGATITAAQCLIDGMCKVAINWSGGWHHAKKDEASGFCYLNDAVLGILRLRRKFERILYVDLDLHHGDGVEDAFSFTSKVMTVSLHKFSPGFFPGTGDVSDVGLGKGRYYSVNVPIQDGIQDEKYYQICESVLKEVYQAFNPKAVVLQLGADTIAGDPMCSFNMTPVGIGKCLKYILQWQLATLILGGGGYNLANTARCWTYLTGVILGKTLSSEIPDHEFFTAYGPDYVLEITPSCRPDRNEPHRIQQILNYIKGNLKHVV
Procedure, shortened: as §1

HDAC2 = HDAC2 (Homo sapiens, UniProt Q92769); assay: HDACs activity assay, HDAC2; format: biochemical
Procedure, shortened: as §1

TOP2α = TOP2α (Homo sapiens, UniProt P11388); assay: TOP2-mediated pBR322 DNA relaxation assay; format: biochemical
Sequence of TOP2α (P11388 whole entry): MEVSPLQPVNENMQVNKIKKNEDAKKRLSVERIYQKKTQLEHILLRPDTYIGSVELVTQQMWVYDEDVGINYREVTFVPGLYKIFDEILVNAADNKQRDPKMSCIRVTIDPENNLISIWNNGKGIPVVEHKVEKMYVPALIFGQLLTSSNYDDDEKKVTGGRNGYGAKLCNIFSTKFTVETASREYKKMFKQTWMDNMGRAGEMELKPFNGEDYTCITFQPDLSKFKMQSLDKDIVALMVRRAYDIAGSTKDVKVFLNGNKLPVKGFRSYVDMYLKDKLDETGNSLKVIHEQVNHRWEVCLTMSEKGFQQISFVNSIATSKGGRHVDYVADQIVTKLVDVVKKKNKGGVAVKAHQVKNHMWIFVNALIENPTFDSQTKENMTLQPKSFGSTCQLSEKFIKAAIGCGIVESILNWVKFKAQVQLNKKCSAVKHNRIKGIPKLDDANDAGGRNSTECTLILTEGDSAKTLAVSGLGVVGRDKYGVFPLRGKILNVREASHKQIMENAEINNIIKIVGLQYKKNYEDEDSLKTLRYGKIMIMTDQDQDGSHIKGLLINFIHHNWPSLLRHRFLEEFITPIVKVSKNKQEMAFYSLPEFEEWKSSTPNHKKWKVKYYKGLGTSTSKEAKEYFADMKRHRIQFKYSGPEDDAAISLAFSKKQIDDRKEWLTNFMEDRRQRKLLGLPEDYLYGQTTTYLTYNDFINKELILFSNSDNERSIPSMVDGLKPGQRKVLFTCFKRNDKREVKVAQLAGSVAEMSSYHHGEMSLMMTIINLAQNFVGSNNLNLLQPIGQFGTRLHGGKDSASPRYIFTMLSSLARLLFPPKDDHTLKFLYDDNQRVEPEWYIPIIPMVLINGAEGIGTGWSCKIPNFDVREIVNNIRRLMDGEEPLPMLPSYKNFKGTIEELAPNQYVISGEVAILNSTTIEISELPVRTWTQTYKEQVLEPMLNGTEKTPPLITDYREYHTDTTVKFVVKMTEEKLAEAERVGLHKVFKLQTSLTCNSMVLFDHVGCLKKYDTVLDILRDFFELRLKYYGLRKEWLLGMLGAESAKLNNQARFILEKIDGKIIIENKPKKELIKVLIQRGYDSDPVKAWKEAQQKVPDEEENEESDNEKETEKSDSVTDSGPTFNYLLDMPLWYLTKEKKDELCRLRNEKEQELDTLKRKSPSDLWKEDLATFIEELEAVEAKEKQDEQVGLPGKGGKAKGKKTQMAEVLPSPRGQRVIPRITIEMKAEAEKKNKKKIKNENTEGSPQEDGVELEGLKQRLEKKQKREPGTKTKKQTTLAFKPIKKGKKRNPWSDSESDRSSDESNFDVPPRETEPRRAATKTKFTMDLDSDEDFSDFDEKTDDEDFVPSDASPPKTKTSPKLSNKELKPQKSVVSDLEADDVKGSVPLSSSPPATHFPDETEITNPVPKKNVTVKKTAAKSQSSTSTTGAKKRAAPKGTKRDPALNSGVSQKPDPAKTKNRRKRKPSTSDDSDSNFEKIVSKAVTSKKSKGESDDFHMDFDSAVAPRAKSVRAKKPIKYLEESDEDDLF

[1] = tested on: hematological cell lines (HL60, K562 and HEL); assay: Antiproliferative activity, hematological cell lines together; format: cell-based; conditions: read-out: IC50 range toward hematological cell lines
[2] = Pharmacokinetic study in SD rats; format: in vivo; conditions: male, Sprague-Dawley, rat, plasma, 20 mg/kg
HDAC10 = HDAC10 (Homo sapiens, UniProt Q969S8); assay: HDACs activity assay, HDAC10; format: biochemical
Procedure, shortened: as §1

HCT116 cells [3] = assay: Flow cytometry assay of cell apoptosis; format: cell-based, human; conditions: 48 h
[4] = tested on: Acetyl-H3 and Acetyl-H4 in HCT116 cells; assay: Western blot for acetylated histones H3 and H4; format: cell-based, human; conditions: 0.5 and 5 μmol/L, 24 h
Procedure, shortened: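 HCT116 cells (35 × 10^4/well) were exposed 24 h to test compound or DMSO vehicle, washed with cold PBS and lysed 30 min on ice in RIPA with protease/phosphatase inhibitors. BCA-quantified protein (30 μg) was run on SDS-PAGE and transferred to PVDF. Membranes were blocked 2 h in 5% BSA, probed overnight at 4 °C with anti-histone H3 and H4 antibodies, then secondary 1.5 h. Infrared imaging.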

HDAC4 = HDAC4 (Homo sapiens, UniProt P56524); assay: HDACs activity assay, HDAC4; format: biochemical
Sequence of HDAC4 (P56524 whole entry): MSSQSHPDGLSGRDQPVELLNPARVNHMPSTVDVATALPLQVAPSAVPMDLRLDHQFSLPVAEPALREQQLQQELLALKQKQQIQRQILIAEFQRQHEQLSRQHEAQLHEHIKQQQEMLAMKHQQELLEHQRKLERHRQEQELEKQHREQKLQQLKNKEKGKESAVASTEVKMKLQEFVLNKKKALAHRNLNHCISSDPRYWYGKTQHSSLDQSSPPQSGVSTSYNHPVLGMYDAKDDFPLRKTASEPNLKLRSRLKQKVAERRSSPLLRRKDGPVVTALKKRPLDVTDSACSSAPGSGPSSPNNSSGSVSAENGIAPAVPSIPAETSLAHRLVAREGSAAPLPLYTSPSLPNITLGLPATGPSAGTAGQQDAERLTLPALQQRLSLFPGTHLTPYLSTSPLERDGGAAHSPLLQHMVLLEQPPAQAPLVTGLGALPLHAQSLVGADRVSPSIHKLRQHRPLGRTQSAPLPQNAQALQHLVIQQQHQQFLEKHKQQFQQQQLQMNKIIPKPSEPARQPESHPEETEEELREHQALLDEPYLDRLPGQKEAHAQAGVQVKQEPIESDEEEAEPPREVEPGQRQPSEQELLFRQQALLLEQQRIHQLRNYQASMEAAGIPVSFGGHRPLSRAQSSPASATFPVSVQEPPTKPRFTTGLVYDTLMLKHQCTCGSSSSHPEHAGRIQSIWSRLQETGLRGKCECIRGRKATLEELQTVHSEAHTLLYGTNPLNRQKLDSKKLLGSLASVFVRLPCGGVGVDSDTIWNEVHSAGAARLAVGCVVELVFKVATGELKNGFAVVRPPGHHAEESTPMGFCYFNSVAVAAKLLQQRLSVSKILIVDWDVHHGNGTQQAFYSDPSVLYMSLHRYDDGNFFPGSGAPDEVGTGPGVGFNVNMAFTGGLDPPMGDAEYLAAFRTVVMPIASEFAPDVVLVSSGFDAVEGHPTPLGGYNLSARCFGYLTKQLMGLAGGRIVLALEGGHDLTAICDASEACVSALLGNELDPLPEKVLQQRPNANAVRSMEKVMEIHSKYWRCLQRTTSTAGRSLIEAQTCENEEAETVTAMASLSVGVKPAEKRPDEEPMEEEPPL
Procedure, shortened: as §1

HDAC11 = HDAC11 (Homo sapiens, UniProt Q96DB2); assay: HDACs activity assay, HDAC11; format: biochemical
Sequence of HDAC11 (Q96DB2 whole entry): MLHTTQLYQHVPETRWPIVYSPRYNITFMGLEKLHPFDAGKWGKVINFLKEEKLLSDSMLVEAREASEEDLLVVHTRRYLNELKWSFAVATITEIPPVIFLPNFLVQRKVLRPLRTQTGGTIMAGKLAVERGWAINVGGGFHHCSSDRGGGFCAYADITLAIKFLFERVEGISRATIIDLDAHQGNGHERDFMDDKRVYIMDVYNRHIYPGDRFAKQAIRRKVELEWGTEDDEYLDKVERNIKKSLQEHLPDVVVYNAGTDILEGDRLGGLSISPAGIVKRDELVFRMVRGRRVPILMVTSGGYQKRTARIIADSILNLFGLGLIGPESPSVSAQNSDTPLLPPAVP
Procedure, shortened: as §1

HCT116 xenograft = assay: In vivo tumor growth inhibition assay against HCT116 xenograft; conditions: bid
[5] = target: human recombinant HDAC1 enzyme (Homo sapiens, UniProt Q13547); assay: HDACs activity assay, HDAC1; format: biochemical; conditions: read-out: IC50 HDAC1; Table 3, Table S1 and text
HDAC3 = HDAC3 (Homo sapiens, UniProt O15379); assay: HDACs activity assay, HDAC3; format: biochemical
Sequence of HDAC3 (O15379 whole entry): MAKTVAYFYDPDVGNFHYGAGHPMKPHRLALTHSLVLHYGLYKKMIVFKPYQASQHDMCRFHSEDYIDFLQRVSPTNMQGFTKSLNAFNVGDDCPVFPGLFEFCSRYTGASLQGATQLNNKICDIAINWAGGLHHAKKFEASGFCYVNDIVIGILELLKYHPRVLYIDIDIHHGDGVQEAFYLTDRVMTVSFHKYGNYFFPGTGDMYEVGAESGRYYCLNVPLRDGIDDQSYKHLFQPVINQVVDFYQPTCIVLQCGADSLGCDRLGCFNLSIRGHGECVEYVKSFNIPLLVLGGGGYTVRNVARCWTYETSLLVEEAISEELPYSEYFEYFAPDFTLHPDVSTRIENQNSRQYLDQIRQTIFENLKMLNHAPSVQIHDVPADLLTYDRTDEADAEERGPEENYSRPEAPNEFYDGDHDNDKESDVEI
Sequence of HDAC3 (Q9Y618 395-489 partner limits assumed): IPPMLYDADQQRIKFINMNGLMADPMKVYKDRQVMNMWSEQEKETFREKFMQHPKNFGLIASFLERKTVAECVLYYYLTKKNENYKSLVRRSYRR
Procedure, shortened: as §1

HUVEC = assay: Cytotoxicity against human normal cell line HUVEC; format: cell-based; conditions: read-out: IC50 HUVEC
HCT116 cells [6] = assay: Flow cytometry analysis of cell cycle; format: cell-based, human; conditions: 48 h
HCT116 (colon cancer) = assay: In vitro cell viability assay; format: cell-based; conditions: Homo sapiens, HCT-116, 48 h, read-out: IC50 HCT116
MCF-7 (breast cancer) = assay: In vitro cell viability assay; format: cell-based; conditions: Homo sapiens, MCF7, 48 h, read-out: IC50 MCF-7
[7] = In vitro metabolic stability in mice liver microsomes; format: in vitro ADME
γH2AX in HCT116 cells = assay: Western blot for γH2AX; format: cell-based, human; conditions: 0.5 and 5 μmol/L, 24 h
Procedure, shortened: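 HCT116 seeded at 35 × 10^4 cells/well, treated 24 h with test compound or vehicle. Cells washed in cold PBS, lysed 30 min on ice in RIPA with protease and phosphatase inhibitors, protein quantified by BCA. 30 μg resolved by SDS-PAGE, transferred to PVDF, blocked 2 h in 5% BSA, primary antibody overnight at 4 °C, secondary 1.5 h, infrared imaging.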

[8] = female, ICR, mouse, liver microsomes, pH 7.4

Sequence of HDAC6 (Q9UBN7 whole entry, canonical isoform): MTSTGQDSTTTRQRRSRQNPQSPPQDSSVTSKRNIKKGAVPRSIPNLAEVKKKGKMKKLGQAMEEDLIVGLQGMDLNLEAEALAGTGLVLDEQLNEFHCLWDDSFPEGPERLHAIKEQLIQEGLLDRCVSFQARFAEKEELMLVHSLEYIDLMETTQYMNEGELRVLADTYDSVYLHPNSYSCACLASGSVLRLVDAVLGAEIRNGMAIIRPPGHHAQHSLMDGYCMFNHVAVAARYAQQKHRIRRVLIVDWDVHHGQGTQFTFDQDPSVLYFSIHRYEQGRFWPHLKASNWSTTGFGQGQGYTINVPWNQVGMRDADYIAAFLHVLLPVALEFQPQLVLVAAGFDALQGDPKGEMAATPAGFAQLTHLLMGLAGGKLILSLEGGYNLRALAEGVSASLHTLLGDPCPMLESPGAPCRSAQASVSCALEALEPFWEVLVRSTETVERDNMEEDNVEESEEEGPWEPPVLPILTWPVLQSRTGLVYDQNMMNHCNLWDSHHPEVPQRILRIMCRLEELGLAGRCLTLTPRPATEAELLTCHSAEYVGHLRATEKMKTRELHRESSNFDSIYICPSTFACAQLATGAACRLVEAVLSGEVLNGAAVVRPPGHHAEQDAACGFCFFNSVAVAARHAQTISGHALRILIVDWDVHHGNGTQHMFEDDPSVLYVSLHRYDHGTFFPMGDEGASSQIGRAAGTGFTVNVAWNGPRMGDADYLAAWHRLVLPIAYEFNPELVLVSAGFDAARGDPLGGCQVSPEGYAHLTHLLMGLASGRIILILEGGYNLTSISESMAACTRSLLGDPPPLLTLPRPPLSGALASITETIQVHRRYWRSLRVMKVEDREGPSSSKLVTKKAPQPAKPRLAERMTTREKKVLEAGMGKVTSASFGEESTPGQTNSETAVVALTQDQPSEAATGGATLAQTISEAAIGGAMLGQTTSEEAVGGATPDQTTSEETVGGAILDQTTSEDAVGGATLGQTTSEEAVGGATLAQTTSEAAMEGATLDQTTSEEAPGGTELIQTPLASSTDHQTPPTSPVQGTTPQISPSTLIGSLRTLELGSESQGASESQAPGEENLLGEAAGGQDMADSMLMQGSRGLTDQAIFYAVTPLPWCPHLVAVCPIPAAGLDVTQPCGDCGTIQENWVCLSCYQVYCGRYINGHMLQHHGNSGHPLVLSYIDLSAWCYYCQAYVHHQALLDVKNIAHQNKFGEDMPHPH

IC50 (HDAC6): > 100 µM | IC50 (A549 (lung cancer)): 7.8 ± 0.65 µM | IC50 (HDAC8): > 100 µM | IC50 (HDAC2): 10 ± 1.4 µM | TOP2 inhibitory activity (relaxation assay) (TOP2α; 50 μmol/L): remarkable TOP2 inhibitory activities | TOP2 inhibitory activity (relaxation assay) (TOP2α; 100 μmol/L): remarkable TOP2 inhibitory activities | IC50 [1]: 0.56 to 1.9 µM | AUC(0-t) ([2]; ip): 86900 ng·h/mL | half-life ([2]; ip): > 24 h | AUC(0-t) ([2]; po): 485 ng·h/mL | half-life ([2]; po): 4.03 h | IC50 (HDAC10): 5.5 ± 1.5 µM | IC50 (HDAC4): > 100 µM | IC50 (HDAC11): > 100 µM | IC50 [5]: 0.16 ± 0.015 µM | IC50 (HDAC3): 27 ± 4.8 µM | IC50 (HCT116 (colon cancer)): 1.6 ± 0.15 µM | IC50 (MCF-7 (breast cancer)): 18 ± 2 µM | half-life at 1 μmol/L [7, 8]: 0.583 h | microsomal CLint at 1 μmol/L [7, 8]: 39.1 µL/min/mg | Microsomal t1/2 relative to compound 25a ([7]; mice liver microsomes): ~3 fold
SMILES: CN1c2ccccc2C(=O)N2[C@H](C(=O)Nc3ccc(C(=O)Nc4ccccc4N)cc3)Cc3c([nH]c4ccccc34)[C@@H]12 [Compound 30a, (7S,13bS)-N-(4-((2-Aminophenyl)carbamoyl)phenyl)-14-methyl-5-oxo-5,7,8,13,13b,14-hexahydroindolo[2′,3′:3,4]pyrido[2,1-b]quinazoline-7-carboxamide]
Percentage of apoptotic cells (HCT116 cells [3]; HCT116, 0.5 μmol/L): 27.6% | Percentage of apoptotic cells (HCT116 cells [3]; HCT116, 1 μmol/L): 37.1% | Percentage of apoptotic cells (HCT116 cells [3]; HCT116, 5 μmol/L): 88.8% | Acetylation of histone 3 and 4 (Acetyl-H3 and Acetyl-H4) [4]: hyperacetylation effect of histone 3 and 4 (Acetyl-H3 and Acetyl-H4) in a dose-dependent manner | Tumor growth inhibition (TGI) (HCT116 xenograft; 20 mg/kg, i.p., 14 consecutive days): 63.6% | Tumor growth inhibition (TGI) (HCT116 xenograft; 100 mg/kg, p.o., 21 days): 65.42% | Tumor growth inhibition (TGI) (HCT116 xenograft; 150 mg/kg, p.o., 21 days (dose of the combination not given)): 75.2% | Body weight during the test (HCT116 xenograft; p.o., 100 or 150 mg/kg, 21 days): no significant difference | IC50 (HUVEC): 48 µM | Ratio of cells at the G2/M phase (HCT116 cells [6]; HCT116, 0.5 μmol/L): 32.9% | Ratio of cells at the G2/M phase (HCT116 cells [6]; HCT116, 1 μmol/L): 36.4% | Ratio of cells at the G2/M phase (HCT116 cells [6]; HCT116, 2 μmol/L): 38.8% | Expression of γH2AX (γH2AX in HCT116 cells): increased the expression of γH2AX
